# From ChEMBL document CHEMBL4049426, “Identification of the Clinical Candidate (R)-(1-(4-Fluorophenyl)-6-((1-methyl-1H-pyrazol-4-yl)sulfonyl)-4,4a,5,6,7,8-hexahydro-1H-pyrazolo[3,4-g]isoquinolin-4a-yl)(4-(trifluoromethyl)pyridin-2-yl)methanone (CORT125134): A Selective Glucocorticoid Receptor (GR) Antagonist” (J Med Chem, 2017)
# Calls of active or inactive are those of the source. The calls are words filed in the database; no cut-off is given here.
# What was measured:
# Glucocorticoid receptor = target: T1, Glucocorticoid receptor (Canis lupus familiaris, UniProt A0A8C0QLS2); assay: (§1) Agonist activity at dog glucocorticoid receptor in primary hepatocytes assessed as induction of tyrosine amino transferase activity measured after 20 hrs; format: cell-based
# T1 sequence (A0A8C0QLS2 whole entry): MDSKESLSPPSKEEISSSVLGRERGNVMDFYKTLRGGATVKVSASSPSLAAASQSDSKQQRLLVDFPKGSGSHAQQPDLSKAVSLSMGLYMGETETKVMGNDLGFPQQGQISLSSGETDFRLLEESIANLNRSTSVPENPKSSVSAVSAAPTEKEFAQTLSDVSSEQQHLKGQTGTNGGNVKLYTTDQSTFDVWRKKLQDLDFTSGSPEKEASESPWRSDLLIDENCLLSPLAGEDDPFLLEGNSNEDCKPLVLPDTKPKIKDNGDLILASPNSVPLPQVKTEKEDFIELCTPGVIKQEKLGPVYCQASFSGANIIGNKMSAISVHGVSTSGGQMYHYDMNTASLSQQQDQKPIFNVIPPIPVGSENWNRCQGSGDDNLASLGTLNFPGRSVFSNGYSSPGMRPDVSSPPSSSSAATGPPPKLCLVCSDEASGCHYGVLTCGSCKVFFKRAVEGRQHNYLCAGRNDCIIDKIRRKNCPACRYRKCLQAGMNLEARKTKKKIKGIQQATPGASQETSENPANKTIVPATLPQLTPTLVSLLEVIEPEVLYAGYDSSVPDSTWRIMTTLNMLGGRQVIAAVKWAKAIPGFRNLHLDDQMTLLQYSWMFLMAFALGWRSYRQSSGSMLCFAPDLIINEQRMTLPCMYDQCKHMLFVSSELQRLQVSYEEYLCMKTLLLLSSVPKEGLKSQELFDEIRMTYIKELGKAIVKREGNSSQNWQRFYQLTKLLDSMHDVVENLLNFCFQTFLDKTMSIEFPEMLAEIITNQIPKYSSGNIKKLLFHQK
# [1] = target: T2, Glucocorticoid receptor (Canis lupus familiaris) (UniProt A0A8C0QLS2); assay: as §1; format: cell-based
# T2 sequence (whole entry): T1 sequence (A0A8C0QLS2 whole entry)
# Cytochrome P450 2C19 = Cytochrome P450 2C19 (Homo sapiens, UniProt P33261); assay: Inhibition of CYP2C19 (unknown origin); format: ADME
# Cytochrome P450 2C19, sequence (P33261 whole entry): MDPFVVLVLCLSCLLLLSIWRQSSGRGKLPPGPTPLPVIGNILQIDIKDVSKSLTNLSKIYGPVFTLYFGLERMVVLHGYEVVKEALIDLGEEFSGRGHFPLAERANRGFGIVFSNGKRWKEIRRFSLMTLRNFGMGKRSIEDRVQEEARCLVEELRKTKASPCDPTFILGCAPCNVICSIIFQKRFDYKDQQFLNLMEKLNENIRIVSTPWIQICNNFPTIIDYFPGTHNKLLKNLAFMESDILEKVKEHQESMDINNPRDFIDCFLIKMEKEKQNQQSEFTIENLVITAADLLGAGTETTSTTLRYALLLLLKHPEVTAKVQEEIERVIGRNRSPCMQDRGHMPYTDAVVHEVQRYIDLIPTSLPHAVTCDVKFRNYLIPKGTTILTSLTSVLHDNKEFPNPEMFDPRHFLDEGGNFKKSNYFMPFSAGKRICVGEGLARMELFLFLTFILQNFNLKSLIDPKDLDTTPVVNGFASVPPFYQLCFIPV
# Cytochrome P450 2D6 = Cytochrome P450 2D6 (Homo sapiens, UniProt P10635); assay: Time-dependent inhibition of CYP2D6 (unknown origin); format: ADME
# Cytochrome P450 2D6, sequence (P10635 whole entry): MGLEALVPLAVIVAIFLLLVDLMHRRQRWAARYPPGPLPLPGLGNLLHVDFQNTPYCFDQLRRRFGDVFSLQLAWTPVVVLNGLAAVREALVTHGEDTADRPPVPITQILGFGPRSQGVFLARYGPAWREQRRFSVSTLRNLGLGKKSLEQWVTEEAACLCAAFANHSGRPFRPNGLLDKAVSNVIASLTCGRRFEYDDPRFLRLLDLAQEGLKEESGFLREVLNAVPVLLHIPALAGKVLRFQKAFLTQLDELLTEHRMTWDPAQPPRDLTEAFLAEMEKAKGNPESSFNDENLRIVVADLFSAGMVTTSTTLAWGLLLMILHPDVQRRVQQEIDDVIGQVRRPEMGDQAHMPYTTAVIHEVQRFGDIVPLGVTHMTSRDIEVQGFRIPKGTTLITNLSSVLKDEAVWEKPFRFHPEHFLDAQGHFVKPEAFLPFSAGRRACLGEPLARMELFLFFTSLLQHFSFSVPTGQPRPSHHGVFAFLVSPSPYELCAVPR
# progesterone receptor = target: T3, progesterone receptor (Homo sapiens, UniProt P06401); assay: Inhibition of radioligand binding to progesterone receptor (unknown origin) at 1 uM relative to control
# T3 sequence (P06401 whole entry): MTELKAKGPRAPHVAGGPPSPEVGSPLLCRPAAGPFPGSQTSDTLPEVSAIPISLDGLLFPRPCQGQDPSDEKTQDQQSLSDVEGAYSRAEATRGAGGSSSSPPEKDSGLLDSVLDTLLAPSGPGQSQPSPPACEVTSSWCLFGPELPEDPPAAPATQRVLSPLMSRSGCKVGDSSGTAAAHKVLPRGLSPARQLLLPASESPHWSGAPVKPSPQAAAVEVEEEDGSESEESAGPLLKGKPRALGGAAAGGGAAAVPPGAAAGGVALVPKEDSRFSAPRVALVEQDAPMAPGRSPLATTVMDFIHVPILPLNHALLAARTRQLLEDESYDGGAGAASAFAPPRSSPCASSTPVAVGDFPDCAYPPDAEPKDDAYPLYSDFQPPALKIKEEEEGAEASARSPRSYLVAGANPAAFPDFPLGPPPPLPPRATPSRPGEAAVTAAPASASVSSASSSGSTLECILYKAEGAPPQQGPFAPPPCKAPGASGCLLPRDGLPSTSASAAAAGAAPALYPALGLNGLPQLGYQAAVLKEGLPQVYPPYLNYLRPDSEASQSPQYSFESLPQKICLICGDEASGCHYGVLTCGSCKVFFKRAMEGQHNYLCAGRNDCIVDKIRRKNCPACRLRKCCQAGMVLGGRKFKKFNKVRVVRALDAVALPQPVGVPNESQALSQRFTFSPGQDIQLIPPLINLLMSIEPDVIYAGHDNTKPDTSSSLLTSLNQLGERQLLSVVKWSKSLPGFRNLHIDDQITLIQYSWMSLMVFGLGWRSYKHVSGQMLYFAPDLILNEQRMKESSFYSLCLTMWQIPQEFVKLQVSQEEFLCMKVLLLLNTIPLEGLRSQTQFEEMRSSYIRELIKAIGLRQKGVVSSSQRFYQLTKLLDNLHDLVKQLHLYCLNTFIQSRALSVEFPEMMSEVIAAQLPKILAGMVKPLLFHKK
# Rattus norvegicus = assay: In vivo antagonist activity at glucocorticoid receptor in Sprague-Dawley rat cortisone model of exogenous Cushing's syndrome assessed as inhibition of plasma insulin levels at 7.5 mg/kg, po bid via gavage for 6 days pretreated for 12 hrs followed by cortisone 21-acetate treatment measured 24 hrs after last cortisone 21-acetate treatment; format: functional, organism-based
# How it was run: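 Male Sprague Dawley rats (200-250 g) got vehicle daily for a 3-day baseline, then groups of eight were dosed. Test agent was suspended in DMSO:Tween 80:0.5% HPMC (10:0.1:89.9) and given by oral gavage twice daily for 6 days. Cortisone 21-acetate was given at 30 mg/kg s.c. once daily in 1% methylcellulose. Tail-vein blood was taken 24 h after the last cortisone dose (12 h after the last test dose). Glucose was read with a clinical reagent and insulin by rat ELISA.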
# estrogen receptor = target: T4, estrogen receptor (Homo sapiens, UniProt P03372); assay: Inhibition of radioligand binding to estrogen receptor (unknown origin) at 1 uM relative to control
# T4 sequence (P03372 whole entry): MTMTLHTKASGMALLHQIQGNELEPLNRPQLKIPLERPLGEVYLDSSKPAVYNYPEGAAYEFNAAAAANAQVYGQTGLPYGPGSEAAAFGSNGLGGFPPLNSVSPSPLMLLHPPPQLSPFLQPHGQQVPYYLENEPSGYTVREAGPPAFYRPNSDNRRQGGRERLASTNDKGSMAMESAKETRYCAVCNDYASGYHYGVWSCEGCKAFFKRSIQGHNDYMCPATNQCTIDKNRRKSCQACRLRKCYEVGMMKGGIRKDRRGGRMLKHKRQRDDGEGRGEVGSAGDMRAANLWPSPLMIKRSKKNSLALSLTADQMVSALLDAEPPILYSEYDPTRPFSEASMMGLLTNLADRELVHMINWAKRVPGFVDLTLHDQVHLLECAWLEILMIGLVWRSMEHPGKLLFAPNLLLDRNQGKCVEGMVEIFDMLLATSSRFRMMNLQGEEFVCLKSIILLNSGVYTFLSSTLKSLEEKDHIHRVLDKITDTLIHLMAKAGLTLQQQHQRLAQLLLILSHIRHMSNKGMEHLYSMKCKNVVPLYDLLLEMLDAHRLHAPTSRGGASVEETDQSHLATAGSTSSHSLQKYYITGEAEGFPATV
compound,measurement,setting,value
Cn1cc(S(=O)(=O)N2CCC3=Cc4c(cnn4-c4ccc(F)cc4)C[C@]3(C(=O)c3cc(C(F)(F)F)ccn3)C2)cn1 [RELACORILANT],EC50,Glucocorticoid receptor,> 10 µM
same,Emax,[1],80%
same,IC50,Cytochrome P450 2C19,8 µM
same,TDI,Cytochrome P450 2D6,Not Active
same,inhibition at 1 µM,progesterone receptor,< 10%
same,inhibition,Rattus norvegicus,Active
same,inhibition at 1 µM,estrogen receptor,< 10%
